The text below walks through data of PubChem BioAssay.

Assay [1] is described as follows: Her2 expression decrease, cell viability multiplex – SKBR3 breast tumor cells, AlphaScreen, ATP viability, primary screen (AID 461;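 active = Her2 level under about 52% in both replicate screens, with viability over 70% of control, limit read from the data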;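 for Her2 level: lower value means less Her2 protein in the cells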;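 for viability: percent of carrier control wells set as 100% viability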). The following applies: SKBR3 Her2 protein level, 18-24 h, measured here: SKBR3 viability, ATP luminescence, at 10 µM. (In general: In Alpha technology, singlet oxygen from a donor bead excites a nearby acceptor bead.)
Assay [2] concerns the target Receptor tyrosine-protein kinase erbB-2 (Homo sapiens) (UniProt P04626). The assay is described as above. The following applies: 18-24 h, at 10 µM, stronger effect = lower value.
A short description of assay [3]: reduced viability of SK-BR-3 breast cancer cells – cell-based, 24 h, human, pilot screen (AID 572;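 active = viability at or below 10% of carrier control in both of two separate runs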;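 note: compound exposure lasted between 18 and 24 h rather than exactly 24 h; 100% = carrier-treated control wells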). As to conditions: SK-BR-3 viability, CellTiter-Glo luminescence, at 10 µM, stronger effect = lower value. For orientation: In ATP-based viability assays light output follows the ATP content of the culture.
A short description of assay [4]: HUVEC growth inhibition – cell-based, human, primary screen (AID 575).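 Note: 100% = median of untreated cell wells with 0.1% DMSO on each plate.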 The following applies: HUVEC proliferation, CellTiter-Glo luminescence, 72 h; at 10 µM; stronger effect = lower value. The procedure, abridged:
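system = HUVEC primary cells | amount = 1250 cells/well | buffer or medium = supplemented EBM, 2% fetal bovine serum | dosing = single-point 10 µM, DMSO 0.1% final | times = 72 h compound incubation | detection = CTG luminescence | read-out = % viability relative to median vehicle-well signal on each plate | control set = vehicle and MePR control wells | format = collagen-coated 384-well format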

Assay [5] can be described thus: H69AR cell proliferation blockers – human, duplicate replicates, primary screen (AID 580;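 active = viability at or under a set limit in both replicates, limit being median viability minus 3 SD, cut at about 48% in these data, passing the limit was not always enough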;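 note: 100% = mean luminescence of untreated wells and 0% = no signal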). The following applies: H69AR lung tumor cells viability, ATP luminescence, 72 h; at 10 µM; stronger effect = lower value.
A short description of assay [6]: MRP1 drug-resistance reversers in H69AR cells – cell-based, doxorubicin co-treatment, pilot screen (AID 601;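 active = viability loss from added drug above about 55%, and viability with drug at most 40%, in both replicates, limit read from the data, passing the limit was not always enough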). The following applies: CellTiter-Glo, 72 h, at 10 µM; for differential viability (reversal): stronger effect = higher value.
Assay [7] can be described thus: yeast transport mutant growth inhibition pilot in 384-well plates, post-Golgi transport modulator project (AID 636; in the data active = inhibition above about 31%). The following applies: absorbance 615 nm, about 18 h, stronger effect = higher value.
Assay [8] can be described thus: growth suppression of yeast trafficking mutant, preliminary HTS, modulators of trafficking downstream of Golgi apparatus project, 1536-format plate, OD 615 nm (AID 637; in the data active = inhibition above about 30%). As to conditions: yeast transport mutant growth, absorbance 615 nm, 18 h; stronger effect = higher value.
Where [9] appears, read: H69AR cells + 2 uM doxorubicin, measured here: viability with 2 uM doxorubicin, stronger effect = lower value.
[10] abbreviates: H69AR cells, compound alone cytotoxicity.

The source made the active and inactive calls.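 Rule for the calls, unless noted: active = viability at or below 30% in both replicate assays; inconclusive = viability at or below 30% in just one of the two assays; inactive = the rest.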

Receptor tyrosine-protein kinase erbB-2 (Homo sapiens), sequence (P04626 whole entry, looked up): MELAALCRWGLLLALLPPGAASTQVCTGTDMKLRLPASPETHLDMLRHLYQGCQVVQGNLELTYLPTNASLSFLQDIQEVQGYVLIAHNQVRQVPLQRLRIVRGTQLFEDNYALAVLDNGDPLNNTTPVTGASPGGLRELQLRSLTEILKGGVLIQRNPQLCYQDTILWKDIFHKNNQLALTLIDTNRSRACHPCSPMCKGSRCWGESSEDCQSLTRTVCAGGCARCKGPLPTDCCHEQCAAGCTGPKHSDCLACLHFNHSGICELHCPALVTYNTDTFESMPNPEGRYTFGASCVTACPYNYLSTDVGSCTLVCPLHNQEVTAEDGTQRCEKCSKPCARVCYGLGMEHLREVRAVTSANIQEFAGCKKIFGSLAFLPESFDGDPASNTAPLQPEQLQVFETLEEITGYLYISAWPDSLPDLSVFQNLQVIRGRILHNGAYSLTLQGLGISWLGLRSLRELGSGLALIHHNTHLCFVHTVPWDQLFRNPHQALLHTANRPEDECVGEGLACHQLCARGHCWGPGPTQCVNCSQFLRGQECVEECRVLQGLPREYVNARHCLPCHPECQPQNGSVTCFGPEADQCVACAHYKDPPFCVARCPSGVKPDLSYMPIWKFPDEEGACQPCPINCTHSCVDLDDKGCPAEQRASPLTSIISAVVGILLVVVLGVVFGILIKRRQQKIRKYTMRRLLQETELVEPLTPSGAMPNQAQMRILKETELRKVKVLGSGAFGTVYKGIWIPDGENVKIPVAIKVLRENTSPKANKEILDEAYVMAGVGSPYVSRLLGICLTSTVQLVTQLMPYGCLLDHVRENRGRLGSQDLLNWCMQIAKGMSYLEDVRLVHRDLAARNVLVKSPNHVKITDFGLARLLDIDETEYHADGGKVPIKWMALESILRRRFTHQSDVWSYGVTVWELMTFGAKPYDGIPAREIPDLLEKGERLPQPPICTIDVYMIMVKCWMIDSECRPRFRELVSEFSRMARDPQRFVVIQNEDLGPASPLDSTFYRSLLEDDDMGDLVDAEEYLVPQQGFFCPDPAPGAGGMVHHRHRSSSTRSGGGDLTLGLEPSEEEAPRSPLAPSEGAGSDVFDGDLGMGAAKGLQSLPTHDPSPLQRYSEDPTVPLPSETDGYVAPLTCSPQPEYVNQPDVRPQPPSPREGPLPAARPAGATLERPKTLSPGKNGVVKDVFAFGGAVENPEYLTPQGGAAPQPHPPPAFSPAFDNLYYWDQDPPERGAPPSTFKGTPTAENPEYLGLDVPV

What is called viability is a read-out of living cells in per cent, often relative to untreated cells. In general, inhibition refers to the drop in the measured response relative to a control, in per cent. For `CCN1C(=O)N(CC)C2C1N(C(C)=O)C(=O)N2C(C)=O` (stereo not given), the viability in assay [1] is 107%; in assay [3], 107% (inactive); in assay [4], 104% (inactive); in assay [5], 94.8% (inactive); in assay [6] (setting [9]), 83%; in assay [6] (setting [10]) it was 94.8%. Also, the Her2 level in assay [2] was 102% (inactive). Also, the differential viability (reversal) in assay [6] (H69AR cells + 2 uM doxorubicin) was 11.9% (inactive). Also, the inhibition in assay [7] was -5.66% (inactive); in assay [8], -2.18% (inactive).
Take `Cc1ccc(NC2=NC(c3ccccc3)n3c(nc(C)cc3=O)N2)cc1` (stereo not given): the viability in assay [1] was 86.5%; in assay [3] it was 86.5% (inactive); in assay [4] it was 93.5% (inactive); in assay [5], 88.5% (inactive); in assay [6] (setting [9]), 77.2%; in assay [6] (setting [10]) it was 88.5%. For the same molecule, the Her2 level in assay [2] was 82% (inactive). In addition, the differential viability (reversal) in assay [6] (H69AR cells + 2 uM doxorubicin) is 11.3% (inactive). Further, the inhibition in assay [7] was -2.11% (inactive); in assay [8] it was 2.55% (inactive).
In the case of `CCN(CC)S(=O)(=O)c1ccc(NC2c3ccccc3C(=O)N2CCN2CCOCC2)cc1` (stereo not given), the viability in assay [1] was 101%; in assay [3], 101% (inactive); in assay [4], 85.2% (inactive); in assay [5], 87% (inactive); in assay [6] (setting [9]), 76.2%; in assay [6] (setting [10]) it was 87%. In addition, the Her2 level in assay [2] is 105% (inactive). Also, the differential viability (reversal) in assay [6] (H69AR cells + 2 uM doxorubicin) was 10.8% (inactive). Moreover, the inhibition in assay [7] was -1.54% (inactive); in assay [8], -0.83% (inactive).
For `O=C(NCCCCNC(=O)c1c(F)c(F)c(F)c(F)c1F)c1c(F)c(F)c(F)c(F)c1F`, the viability in assay [1] is 98.5%; in assay [3] it was 98.5% (inactive); in assay [4], 97.2% (inactive); in assay [5] it was 89.4% (inactive); in assay [6] (setting [9]), 78.9%; in assay [6] (setting [10]), 89.4%. The Her2 level in assay [2] is 76.5% (inactive). Besides, the differential viability (reversal) in assay [6] (H69AR cells + 2 uM doxorubicin) was 10.4% (inactive). The results for the inhibition in assay [7] and in assay [8] were -6.27% (inactive) and -3.17% (inactive), respectively.
For `CCOC(=O)c1ccc(N2C(=O)C3CC=CCC3C2=O)cc1` (stereo not given), the viability in assay [1] is 112%; in assay [3], 112% (inactive); in assay [4], 92.8% (inactive); in assay [5], 99.3% (inactive); in assay [6] (setting [9]), 91.9%; in assay [6] (setting [10]) it was 99.3%. Moreover, the Her2 level in assay [2] is 116% (inactive). In assay [6] (H69AR cells + 2 uM doxorubicin), the differential viability (reversal) was 7.42% (inactive). Further, the values for the inhibition in assay [7] and in assay [8] were -6.4% (inactive) and -10.2% (inactive), respectively.
Consider `CCOC(=O)C1CCN(c2c(N3CCCC(C(=O)OCC)C3)c(=O)c2=O)CC1` (stereo not given), for which the viability in assay [1] is 103%; in assay [3], 103% (inactive); in assay [4], 97.1% (inactive); in assay [5], 96.9% (inactive); in assay [6] (setting [9]) it was 100%; in assay [6] (setting [10]), 96.9%. For the same molecule, in assay [2], the Her2 level was 119% (inactive). Moreover, the differential viability (reversal) in assay [6] (H69AR cells + 2 uM doxorubicin) was -3.29% (inactive). Also, the inhibition in assay [7] was 2.31% (inactive); in assay [8], -2% (inactive).
For the molecule `Cn1c(=O)c(C(=O)Nc2cccnc2)c(O)c2ccccc21`, the viability was 81% in assay [1]; 81% (inactive) in assay [3]; 105% (inactive) in assay [4]; 88.4% (inactive) in assay [5]; 98.2% in assay [6] (setting [9]); 88.4% in assay [6] (setting [10]). Also, the Her2 level in assay [2] is 59.5% (inactive). Besides, the differential viability (reversal) in assay [6] (H69AR cells + 2 uM doxorubicin) is -9.81% (inactive). The inhibition is -3.65% (inactive) in assay [7] and 2.46% (inactive) in assay [8].
`O=C(O)c1[nH]nc2c1COc1ccccc1-2`: the viability in assay [1] was 93.5%; in assay [3], 93.5% (inactive); in assay [4], 109% (inactive); in assay [5], 100% (inactive); in assay [6] (setting [9]) it was 93.3%; in assay [6] (setting [10]) it was 100%. Moreover, the Her2 level in assay [2] was 92% (inactive). Besides, the differential viability (reversal) in assay [6] (H69AR cells + 2 uM doxorubicin) was 7.14% (inactive). Further, the inhibition in assay [7] is -0.92% (inactive); in assay [8], 2.95% (inactive).
On to `Cc1ccc(C(=O)CC2(O)C(=O)N(CN3CCOCC3)c3ccccc32)cc1` (stereo not given), for which the viability in assay [1] is 100%; in assay [3] it was 100% (inactive); in assay [4], 85.9% (inactive); in assay [5], 94.6% (inactive); in assay [6] (setting [9]), 99.7%; in assay [6] (setting [10]), 94.6%. Besides, the Her2 level in assay [2] was 90.5% (inactive). The differential viability (reversal) in assay [6] (H69AR cells + 2 uM doxorubicin) is -5.11% (inactive). The inhibition in assay [7] is -3.55% (inactive); in assay [8], -4.83% (inactive).
On to `CCSc1nnc(NC(=O)c2nn(C(C)C)c(=O)c3ccccc23)s1`, for which the viability in assay [1] was 99%; in assay [3], 99% (inactive); in assay [4], 81.5% (inactive); in assay [5], 79.4% (inactive); in assay [6] (setting [9]), 88.7%; in assay [6] (setting [10]) it was 79.4%. In addition, the Her2 level in assay [2] was 77.5% (inactive). Also, in assay [6] (H69AR cells + 2 uM doxorubicin), the differential viability (reversal) was -9.27% (inactive). The figures for the inhibition in assay [7] and in assay [8] were -5.39% (inactive) and -2% (inactive), respectively.
`COc1ccc(NC(=O)Cn2nnc(-c3ccccc3N)n2)cc1OC`: the viability was 106% in assay [1]; 106% (inactive) in assay [3]; 94.4% (inactive) in assay [4]; 97.8% (inactive) in assay [5]; 93.3% in assay [6] (setting [9]); 97.8% in assay [6] (setting [10]). Moreover, in assay [2], the Her2 level is 108% (inactive). Also, the differential viability (reversal) in assay [6] (H69AR cells + 2 uM doxorubicin) is 4.44% (inactive). The inhibition was -5.07% (inactive) in assay [7] and 10% (inactive) in assay [8].
Turning to `O=C(Nc1cccc(O)c1)c1ccccc1`, the viability in assay [1] is 93%; in assay [3], 93% (inactive); in assay [4] it was 78% (inactive); in assay [5], 95.2% (inactive); in assay [6] (setting [9]), 103%; in assay [6] (setting [10]) it was 95.2%. Further, the Her2 level in assay [2] is 123% (inactive). The differential viability (reversal) in assay [6] (H69AR cells + 2 uM doxorubicin) is -7.51% (inactive). Also, the inhibition is -5% (inactive) in assay [7] and -7.05% (inactive) in assay [8].
On to `COc1cc2c(=O)n(Cc3ccccc3)c(=O)n(CC(=O)NCc3ccco3)c2cc1OC`, for which the viability in assay [1] was 126%; in assay [3] it was 126% (inactive); in assay [4], 95.4% (inactive); in assay [5], 86.2% (inactive); in assay [6] (setting [9]), 87%; in assay [6] (setting [10]) it was 86.2%. Further, the Her2 level in assay [2] was 83% (inactive). Further, the differential viability (reversal) in assay [6] (H69AR cells + 2 uM doxorubicin) was -0.76% (inactive). Besides, the inhibition in assay [7] was -8% (inactive); in assay [8], -3.65% (inactive).
`O=C(CSc1nc(-c2ccccc2)cs1)NC(=O)NCc1ccco1`: the viability in assay [1] is 86.5%; in assay [3] it was 86.5% (inactive); in assay [4], 58.4% (inactive); in assay [5] it was 76.7% (inactive); in assay [6] (setting [9]), 77.6%; in assay [6] (setting [10]) it was 76.7%. For the same molecule, the Her2 level in assay [2] is 77.5% (inactive). In addition, the differential viability (reversal) in assay [6] (H69AR cells + 2 uM doxorubicin) was -0.93% (inactive). For the same molecule, the inhibition in assay [7] was -5.6% (inactive); in assay [8], 2.06% (inactive).
